Assay results from ChEMBL document CHEMBL4308830, “Design, Synthesis, and Characterization of 4-Undecylpiperidine-2-carboxamides as Positive Allosteric Modulators of the Serotonin (5-HT) 5-HT2C Receptor” (J Med Chem, 2018).
Active and inactive are the calls of the source.

Legend:
[1] = test system: Rattus norvegicus; assay: Increase in WAY163909-induced suppression of spontaneous locomotor activity in Sprague-Dawley rat assessed as reduction in total ambulation at 5 mg/kg, ip administered as single dose measured for 30 mins; assay type: functional, organism-based
Procedure, shortened: (§1)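 Rats (n = 9–10/group) received SB242084 (1 mg/kg ip) or vehicle (8% 2-hydroxypropyl-β-cyclodextrin) 15 min before ip WAY163909 (1 mg/kg) plus compound (5 mg/kg). They were placed in monitors immediately; ambulations and vertical activity were totalled over 30 min. Analysis: ANOVA with Bonferroni comparisons.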

[2] = biological target: 5-hydroxytryptamine receptor 1A (Homo sapiens) (UniProt P08908); assay: Displacement of [3H]-8-OH-DPAT from recombinant human 5-HT1AR expressed in CHO cell membranes at 10 uM after 90 mins by scintillation counting method relative to control
Chain of 5-hydroxytryptamine receptor 1A (Homo sapiens) (P08908 whole entry): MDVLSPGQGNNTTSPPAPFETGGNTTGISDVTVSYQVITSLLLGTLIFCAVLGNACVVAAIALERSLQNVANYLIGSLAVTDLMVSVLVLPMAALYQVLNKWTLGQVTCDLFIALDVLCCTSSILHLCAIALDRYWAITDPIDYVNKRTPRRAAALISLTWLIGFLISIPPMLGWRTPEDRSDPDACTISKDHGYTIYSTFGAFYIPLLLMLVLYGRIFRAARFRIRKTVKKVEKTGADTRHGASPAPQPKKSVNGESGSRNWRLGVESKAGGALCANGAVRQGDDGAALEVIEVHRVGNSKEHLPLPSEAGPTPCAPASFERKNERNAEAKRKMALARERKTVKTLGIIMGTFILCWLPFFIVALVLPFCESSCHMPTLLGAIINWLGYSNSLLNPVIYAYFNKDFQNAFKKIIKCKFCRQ

[3] = test system: Rattus norvegicus; assay: Drug discrimination in WAY163909-trained Sprague-Dawley rat assessed as increase in WAY163909-appropriate lever responding at 0.5 mg/kg, ip co-treated with WAY163909 15 mins prior to test relative to control; assay type: functional
Procedure, shortened: (§2)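 Water-restricted male Sprague–Dawley rats were trained to discriminate WAY163909 (0.75 mg/kg ip, 15 min pretreatment) from saline under FR20, to a criterion of ≥80% correct for 10 sessions. Test doses were given ip 15 min before test: compound alone (0.125–1.0 mg/kg) or compound 0.5 mg/kg plus WAY163909 0.5 mg/kg. Read-out was % drug-lever responding; only rats completing FR20 within 15 min were counted.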

[4] = biological target: Sodium-dependent serotonin transporter (Homo sapiens) (UniProt P31645); assay: Displacement of [3H]-citalopram from recombinant human SERT expressed in HEK cell membranes at 10 uM after 90 mins by scintillation counting method relative to control
Chain of Sodium-dependent serotonin transporter (Homo sapiens) (P31645 whole entry, looked up): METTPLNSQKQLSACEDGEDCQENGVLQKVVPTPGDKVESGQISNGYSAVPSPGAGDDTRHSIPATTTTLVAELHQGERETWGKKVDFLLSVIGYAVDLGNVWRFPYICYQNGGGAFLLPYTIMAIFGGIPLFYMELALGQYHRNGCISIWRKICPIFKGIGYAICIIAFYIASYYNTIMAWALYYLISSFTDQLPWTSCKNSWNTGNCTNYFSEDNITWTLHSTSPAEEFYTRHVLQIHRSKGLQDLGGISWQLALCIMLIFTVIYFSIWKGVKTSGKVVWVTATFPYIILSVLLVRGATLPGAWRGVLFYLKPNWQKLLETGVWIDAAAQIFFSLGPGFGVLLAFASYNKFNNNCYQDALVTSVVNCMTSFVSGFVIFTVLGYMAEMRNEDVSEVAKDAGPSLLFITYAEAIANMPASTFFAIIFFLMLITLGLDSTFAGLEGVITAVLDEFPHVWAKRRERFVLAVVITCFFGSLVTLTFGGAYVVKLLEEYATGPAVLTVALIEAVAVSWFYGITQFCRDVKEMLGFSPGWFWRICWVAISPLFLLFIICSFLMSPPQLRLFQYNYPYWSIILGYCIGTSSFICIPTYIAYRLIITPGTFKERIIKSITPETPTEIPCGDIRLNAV

[5] = test system: Rattus norvegicus; assay: Drug discrimination in WAY163909-trained Sprague-Dawley rat assessed as increase in WAY163909-appropriate lever responding at 0.5 mg/kg, ip treated 15 mins prior to test relative to control; assay type: functional; procedure, shortened: as §2
[6] = Cmax in Sprague-Dawley rat at 10 mg/kg, po administered as single dose; assay type: ADME, organism-based; set-up: dose 10 mg/kg, route oral; conditions: in vivo
[7] = biological target: T1, 5-hydroxytryptamine receptor 2C (Homo sapiens) (UniProt P28335); assay: Positive allosteric modulation of human 5-HT2CR expressed in CHO cells assessed as 5-HT-induced intracellular calcium release at 1 nM preincubated for 15 mins followed by 5-HT addition by calcium-4 dye based FLIPR assay (reference value: 100%); assay type: functional, cell-based
T1 sequence (whole entry): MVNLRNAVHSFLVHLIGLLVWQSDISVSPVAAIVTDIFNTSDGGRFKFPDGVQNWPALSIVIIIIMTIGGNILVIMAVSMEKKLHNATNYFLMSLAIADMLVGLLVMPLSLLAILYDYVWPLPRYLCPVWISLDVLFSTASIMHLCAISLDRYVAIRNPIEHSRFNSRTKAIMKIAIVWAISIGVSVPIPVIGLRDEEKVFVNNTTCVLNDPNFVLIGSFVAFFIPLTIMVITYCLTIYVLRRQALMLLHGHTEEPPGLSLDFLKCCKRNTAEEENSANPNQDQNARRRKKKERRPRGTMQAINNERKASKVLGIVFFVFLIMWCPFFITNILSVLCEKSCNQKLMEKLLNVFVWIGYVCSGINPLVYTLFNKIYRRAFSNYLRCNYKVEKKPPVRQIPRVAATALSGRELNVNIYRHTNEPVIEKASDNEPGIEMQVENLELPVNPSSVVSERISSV
Procedure, shortened: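 CHO cells stably expressing human unedited INI 5-HT2CR were plated, serum-starved 3 h, then loaded with Calcium 4 dye plus 2.5 mM probenecid (60 min 37 °C, then 15 min RT). Compound (1 nM) was added; the read after this addition gave intrinsic agonism. 5-HT (10 pM–10 μM) followed 15 min later. FLIPR-TETRA: 10 s baseline, 1 s reads for 120 s after compound and 360 s after 5-HT. Emax came from 4-parameter fits, ≥3 biological replicates in triplicate.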

[8] = biological target: D(1A) dopamine receptor (Homo sapiens) (UniProt P21728); assay: Displacement of [3H]-SCH23390 from recombinant human D1R expressed in HEKT cell membranes at 10 uM after 90 mins by scintillation counting method relative to control
Chain of D(1A) dopamine receptor (Homo sapiens) (P21728 whole entry): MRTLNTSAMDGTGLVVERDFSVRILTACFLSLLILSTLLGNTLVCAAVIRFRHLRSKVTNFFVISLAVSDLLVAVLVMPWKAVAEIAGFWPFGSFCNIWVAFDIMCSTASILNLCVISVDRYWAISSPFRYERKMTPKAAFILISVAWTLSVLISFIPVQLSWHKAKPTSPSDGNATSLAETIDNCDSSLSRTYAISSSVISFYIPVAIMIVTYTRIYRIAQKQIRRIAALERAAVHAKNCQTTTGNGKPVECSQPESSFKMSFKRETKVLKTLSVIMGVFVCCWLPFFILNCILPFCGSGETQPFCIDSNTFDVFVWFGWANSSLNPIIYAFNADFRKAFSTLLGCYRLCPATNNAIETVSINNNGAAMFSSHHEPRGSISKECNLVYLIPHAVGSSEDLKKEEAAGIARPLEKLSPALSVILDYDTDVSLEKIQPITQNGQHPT

[9] = biological target: 5-hydroxytryptamine receptor 5A (Homo sapiens) (UniProt P47898); assay: Displacement of [3H]-LSD from recombinant human 5-HT5AR expressed in Flp-IN CHO cell membranes at 10 uM after 90 mins by scintillation counting method relative to control
Chain of 5-hydroxytryptamine receptor 5A (Homo sapiens) (P47898 whole entry): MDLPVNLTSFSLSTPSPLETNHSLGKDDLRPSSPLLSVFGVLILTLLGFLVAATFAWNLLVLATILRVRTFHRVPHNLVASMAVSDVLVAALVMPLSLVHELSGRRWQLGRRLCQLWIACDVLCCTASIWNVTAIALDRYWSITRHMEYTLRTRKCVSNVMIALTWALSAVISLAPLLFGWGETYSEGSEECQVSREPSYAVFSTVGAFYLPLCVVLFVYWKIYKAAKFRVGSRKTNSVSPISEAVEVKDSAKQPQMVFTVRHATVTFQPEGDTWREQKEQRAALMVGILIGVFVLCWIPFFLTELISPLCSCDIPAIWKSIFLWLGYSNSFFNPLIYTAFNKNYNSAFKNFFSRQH

[10] = biological target: T1, 5-hydroxytryptamine receptor 2C (Homo sapiens); assay: Displacement of [3H]-mesulergine from recombinant human 5-HT2CR expressed in Flp-IN HEK cell membranes at 10 uM after 90 mins by scintillation counting method relative to control
Procedure, shortened: (§3)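 Single-concentration screen at 10 μM test compound, each target labelled with the radioligand given in the line. The read-out is mean % inhibition of specific radioligand binding (n = 4). Targets above 50% inhibition went on to full competition isotherms, and Ki came from best-fit IC50 by the Cheng–Prusoff equation.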

[11] = biological target: D(3) dopamine receptor (Homo sapiens) (UniProt P35462); assay: Displacement of [3H]-N-methylspiperone from recombinant human D3R expressed in HEK cell membranes at 10 uM after 90 mins by scintillation counting method relative to control; procedure, shortened: as §3
Chain of D(3) dopamine receptor (Homo sapiens) (P35462 whole entry): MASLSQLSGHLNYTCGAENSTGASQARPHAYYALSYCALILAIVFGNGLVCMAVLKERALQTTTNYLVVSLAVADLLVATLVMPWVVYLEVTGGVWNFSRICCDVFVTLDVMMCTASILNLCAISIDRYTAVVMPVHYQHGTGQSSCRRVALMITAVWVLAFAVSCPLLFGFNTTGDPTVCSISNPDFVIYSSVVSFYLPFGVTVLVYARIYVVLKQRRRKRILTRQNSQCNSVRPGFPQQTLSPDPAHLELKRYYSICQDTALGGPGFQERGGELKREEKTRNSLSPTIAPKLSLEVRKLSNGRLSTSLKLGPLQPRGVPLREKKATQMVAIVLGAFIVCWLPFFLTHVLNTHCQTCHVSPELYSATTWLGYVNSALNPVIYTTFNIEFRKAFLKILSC

[12] = test system: Rattus norvegicus; assay: Reduction in cocaine cue reactivity in Sprague-Dawley rat assessed as decrease in active lever presses at 1 mg/kg, ip administered as single dose 15 mins prior to self administration of cocaine; assay type: functional, organism-based
Procedure, shortened: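 Catheterized male Sprague–Dawley rats self-administered cocaine (0.75 mg/kg/infusion iv, each paired with light/pump cue) in 14 daily 180 min sessions, reaching FR5 stability. After 24 h they received saline (1 mL/kg ip) or compound (1 mg/kg ip) 15 min before a cue reactivity test.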

[13] = test system: Rattus norvegicus; assay: Increase in WAY163909-induced suppression of spontaneous locomotor activity in Sprague-Dawley rat assessed as reduction in total vertical activity at 5 mg/kg, ip cotreated with WAY163909 at 15 mins post 5-HT2C antagonist SB242084 treatment measured for 30 mins; assay type: functional, organism-based; procedure, shortened: as §1
[14] = Terminal half life in Sprague-Dawley rat at 5 mg/kg, iv administered as single dose; assay type: ADME, organism-based; conditions: in vivo
[15] = test system: Rattus norvegicus; assay: Suppression of spontaneous locomotor activity in Sprague-Dawley rat assessed as reduction in total vertical activity at 5 mg/kg, ip administered as single dose measured for 30 mins; assay type: functional, organism-based
Procedure, shortened: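 Male Sprague–Dawley rats naive to activity monitors (n = 7–8/group) received saline (1 mL/kg ip) or compound (0.5, 1 or 5 mg/kg ip) immediately before testing. Ambulations and vertical counts were taken in 5 min bins for 90 min and totalled over the first 30 min. Analysis: one-way ANOVA with Dunnett's comparisons to vehicle.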

[16] = biological target: Sodium-dependent dopamine transporter (Homo sapiens) (UniProt Q01959); assay: Displacement of [3H]-WIN35428 from recombinant human DAT expressed in HEK cell membranes at 10 uM after 90 mins by scintillation counting method relative to control; procedure, shortened: as §3
Chain of Sodium-dependent dopamine transporter (Homo sapiens) (Q01959 whole entry): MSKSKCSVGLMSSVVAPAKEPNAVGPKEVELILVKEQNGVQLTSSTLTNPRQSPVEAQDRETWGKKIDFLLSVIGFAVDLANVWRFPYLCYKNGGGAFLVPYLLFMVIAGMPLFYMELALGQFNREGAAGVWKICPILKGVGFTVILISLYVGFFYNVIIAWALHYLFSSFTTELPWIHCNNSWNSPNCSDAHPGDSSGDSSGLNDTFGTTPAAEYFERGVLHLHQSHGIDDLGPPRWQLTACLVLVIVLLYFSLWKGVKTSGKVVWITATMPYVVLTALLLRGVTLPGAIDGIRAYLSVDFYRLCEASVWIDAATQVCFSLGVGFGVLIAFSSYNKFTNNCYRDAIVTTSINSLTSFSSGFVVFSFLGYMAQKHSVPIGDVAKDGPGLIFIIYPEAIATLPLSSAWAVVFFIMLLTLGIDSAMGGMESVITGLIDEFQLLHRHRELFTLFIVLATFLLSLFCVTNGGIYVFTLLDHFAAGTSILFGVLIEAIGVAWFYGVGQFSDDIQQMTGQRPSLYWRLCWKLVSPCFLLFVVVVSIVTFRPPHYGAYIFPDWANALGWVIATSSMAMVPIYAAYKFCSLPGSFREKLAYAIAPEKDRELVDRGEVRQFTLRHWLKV

[17] = test system: CHO; assay: Cytotoxicity against CHO cells at 0.1 to 1000 nM after 1 hrs by LDH release assay; assay type: cell-based, Cricetulus griseus; conditions: chinese hamster, 1 µM
Procedure, shortened: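 Lactate dehydrogenase release assay for cytotoxicity, compounds tested at 0.1 nM and 1 μM.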

In the case of `CCCCCCCCCCC[C@@H]1CCN[C@H](C(=O)NCC(O)CO)C1` (relative stereo), the Activity [1] is reported as “Active”, the inhibition [2] is reported as 25.7% and the Activity [3] is reported as 95%. It also gave an inhibition [4] of 24.8%, an Activity [5] of 30% and a Cmax [6] of 68.1 ng/mL. For the same molecule, the Emax [7] was 123%, the inhibition [8] was 29.3% and the inhibition [9] was 17.2%. For the same molecule, the inhibition [10] was 9.8%, the inhibition [11] was 71.4% and the Activity [12] was “Active”. For the same molecule, the Activity [13] was “Active”, the “beta t1/2” value [14] was 6.59 h and the Activity [15] was “Active”. For the same molecule, the inhibition [16] was 66.3% and the Activity [17] was “Non-Toxic”.
